Source: PubChem BioAssay
TRPC6 inhibitor: blocks the mouse TRPC6 cation channel | Q61143 | HEK293-TRPC6, membrane potential dye, ACh-evoked depolarization; active compounds read low | B-score at 10 µM | 310,000 tested, 1.1% active | AID 2553;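 active means B-score under library mean minus 3 SD, initial fluorescence not abnormally high, positive integrated signal ratio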;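 further: B-score derived from integrated fluorescence ratio over the kinetic read; more negative B-score means stronger inhibition of depolarization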
Target sequence (Q61143 whole entry, looked up): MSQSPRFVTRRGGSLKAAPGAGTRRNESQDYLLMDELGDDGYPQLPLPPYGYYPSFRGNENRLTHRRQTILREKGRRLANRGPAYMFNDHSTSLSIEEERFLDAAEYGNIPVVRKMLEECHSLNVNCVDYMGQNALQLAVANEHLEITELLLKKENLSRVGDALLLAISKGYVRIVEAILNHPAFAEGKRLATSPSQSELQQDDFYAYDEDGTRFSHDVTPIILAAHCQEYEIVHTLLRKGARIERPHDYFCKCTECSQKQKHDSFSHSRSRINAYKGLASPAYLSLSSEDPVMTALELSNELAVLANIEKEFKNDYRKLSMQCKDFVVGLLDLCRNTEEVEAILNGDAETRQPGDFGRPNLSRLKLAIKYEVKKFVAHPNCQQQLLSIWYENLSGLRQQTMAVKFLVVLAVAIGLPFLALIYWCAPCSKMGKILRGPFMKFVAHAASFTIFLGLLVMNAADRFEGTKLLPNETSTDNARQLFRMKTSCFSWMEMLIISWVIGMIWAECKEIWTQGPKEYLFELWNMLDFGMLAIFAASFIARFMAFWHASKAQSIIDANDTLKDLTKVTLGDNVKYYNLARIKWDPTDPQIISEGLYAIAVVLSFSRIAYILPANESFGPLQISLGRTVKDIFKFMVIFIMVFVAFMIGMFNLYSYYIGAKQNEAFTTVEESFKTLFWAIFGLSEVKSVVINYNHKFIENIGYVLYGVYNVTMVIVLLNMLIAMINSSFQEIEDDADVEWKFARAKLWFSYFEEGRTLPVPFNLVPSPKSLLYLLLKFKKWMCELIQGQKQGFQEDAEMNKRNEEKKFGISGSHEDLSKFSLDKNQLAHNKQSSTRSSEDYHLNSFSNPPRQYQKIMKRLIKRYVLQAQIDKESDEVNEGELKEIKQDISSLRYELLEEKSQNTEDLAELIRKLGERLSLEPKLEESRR
TRPC4 PAM: TRPC4 (mouse) allosteric potentiation; Q9QUQ5; AID 2227; 310,000 tested, 0.42% active; HEK293 TRPC4beta/mu-opioid, DAMGO EC20, Fluo-4 Ca2+ flux; active compounds read high; B-score at 10 µM;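 active means B-score of calcium response area above 5 SD of library B-scores, with initial fluorescence ratio within 5 SD of library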;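 further: B-score of integrated fluorescence ratio over time as area under calcium response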
TRPC6 act: activates the mouse TRPC6 cation channel; B-score at 10 µM; HEK293-TRPC6 membrane potential dye fluorescence; active compounds read high; Q61143; 310,000 tested, 0.13% active; AID 2550;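 active means B-score of the integrated fluorescence ratio above library mean plus 3 SD, and starting fluorescence ratio within library mean plus 5 SD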;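 further: higher score means more depolarization so channel activation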
TRPC4 inh: TRPC4 (mouse) channel inhibition | HEK293 TRPC4beta/mu-opioid, DAMGO-evoked Fluo4 calcium flux; active compounds read low | 300,000 tested, 0.39% active | Q9QUQ5 | B-score at 10 µM;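 active means B-score over 3 SD under the library average, no early fluorescence shift, positive overall ratio signal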
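Material: HEK293 cells with stable TRPC4beta plus mu-opioid receptor expression / Probe or stimulus: DAMGO in two steps, submaximal then maximal / Compound: single concentration per test compound / Technique: kinetic Fluo4 fluorescence imaging of calcium influx / Read-out: per-well B score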
TRPC4 act: activators of mouse TRPC4 channel | B-score at 10 µM | Q9QUQ5 | HEK293 TRPC4beta/mu-opioid, Fluo4 calcium fluorescence; active compounds read high | 310,000 tested, 0.49% active | AID 2237;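 active means B-score above 5 SD of library B-scores, and initial fluorescence ratio not above library mean plus 5 SD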;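 further: positive B-score marks a calcium rise read as TRPC4 activation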
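Assay system: HEK293 stable line with TRPC4beta plus mu-opioid receptor; schedule: 45 min room-temperature Fluo4 loading, 110 s read; technique: kinetic Fluo4 calcium fluorescence; evaluation: integrated baseline-normalised fluorescence ratio, converted to per-well B score; controls: buffer (low) and maximal DAMGO (high)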
TRPC4 spec 2: second selectivity test of TRPC6 inhibitors: effect on mouse TRPC4; shares compounds with TRPC6 inhibitor; HEK293 TRPC4/MOR, membrane potential dye fluorescence; channel activated by saturating DAMGO dose; inhibition, % at 10 µM; 920 tested, 42% active; AID 2776;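 active means compounds whose fluorescence signal differed from control wells by over 3 SD, either direction, in both duplicate plates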
TRPC4 spec: mouse TRPC4 off-target activity of TRPC6 inhibitors; HEK293 TRPC4/mu-opioid, membrane potential fluorescence; 920 tested, 61% active; AID 2777; shares compounds with TRPC6 inhibitor; activity change, negative = inhibition, % at 10 µM;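 active means rise or fall in signal beyond 3 SD of buffer-only wells in both replicate plates, either sign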;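 further: integrated kinetic ratio of fluorescence range over baseline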
HEK293 MPD ctr 2-1: second counter-screen for TRPC6 inhibitors: parental HEK293 cells. shares compounds with TRPC6 inhibitor. parental HEK293 membrane potential dye fluorescence; maximal acetylcholine challenge after compound addition. signal change vs control, % at 10 µM. 920 tested, 31% active. AID 2779;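 active means membrane potential signal moving either way by over 3 SD of the maximum-effect control, in both duplicate plates, meaning non-specific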
HEK293 MPD ctr-1: counter-screen for TRPC6 inhibitors: effect in parental HEK293 cells; shares compounds with TRPC6 inhibitor; parental HEK293 membrane potential dye fluorescence; membrane potential signal change, % at 10 µM; 920 tested, 60% active;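 active means membrane potential signal shifting up or down by more than 3 SD of buffer-only wells, on both duplicate plates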
HEK293 MPD ctr-2: parental HEK293 nonspecific activity of TRPC6 modulators; shares compounds with TRPC6 inhibitor; 2,400 tested, 51% active; AID 488924; membrane potential signal change, % at 10 µM; membrane potential dye fluorescence;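 active means membrane potential signal moves up or down beyond 5 SD from buffer-only wells, on both duplicate plates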
HEK293 MPD ctr 2-2: second check of TRPC6 modulator effects in parental HEK293 cells; membrane potential dye fluorescence; after compound, maximal acetylcholine stimulation; inhibition, % at 10 µM; 2,400 tested, 14% active; shares compounds with TRPC6 inhibitor;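 active means membrane potential signal drops by more than 5 SD from the mean control signal, in both duplicate plates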;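 further: plate controls were acetylcholine ECmax control wells for no effect and buffer only wells for full effect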
TRPC4/MOR mod: mouse TRPC4 off-target activity of TRPC6 modulators; shares compounds with TRPC6 inhibitor; HEK293 TRPC4/mu-opioid, membrane potential fluorescence; percent change from control (negative = decrease, positive = increase), % at 10 µM; 2,400 tested, 69% active;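 active means membrane potential signal moved up or down beyond 5 SD of buffer control wells, in both duplicate plates, actives on both sides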;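 further: plate controls were assay buffer wells for no effect and DAMGO maximal-effect wells for full effect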
TRPC4/MOR inh 2: second selectivity test of TRPC6 modulators against mouse TRPC4. shares compounds with TRPC6 inhibitor. HEK293 TRPC4/mu-opioid, membrane potential dye fluorescence; stimulated with maximal-effect DAMGO. inhibition, % at 10 µM. 2,400 tested, 55% active;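 active means drop in membrane potential signal beyond 5 SD of the control wells in both duplicate plates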;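 further: TRPC4 counter screen for TRPC6 hits run under conditions tuned for TRPC6 not TRPC4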
TRPC6 block conf: confirmation of mouse TRPC6 inhibitors. shares compounds with TRPC6 inhibitor. HEK293-TRPC6, membrane potential dye, ACh-evoked depolarization. inhibition, % at 10 µM. 3,300 tested, 43% active;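 active means fluorescence ratio falls more than 5 SD below the full-stimulation control mean, in both duplicate runs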;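 further: integrated fluorescence ratio of peak minus minimum over baseline after agonist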
TRPC6 act confirm: confirmation of mouse TRPC6 activators | AID 488961 | 2,800 tested, 11% active | activation, % at 10 µM | HEK293-TRPC6 membrane potential dye fluorescence, FDSS | shares compounds with TRPC6 inhibitor;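 active means ratio signal rise beyond 5 SD above unstimulated control wells' mean, seen in both duplicate runs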;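 further: plate controls were buffer EC0 wells for no effect and acetylcholine ECmax response for full effect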
Starred values were filed as active, the others as inactive; i = inactive; x = no result shown; + = active, no number. Shown are actives, neighbours in structure and some others; about 2.3% of the full set was active somewhere.

SMILES	TRPC6 inhibitor	TRPC4 PAM	TRPC6 act	TRPC4 inh	TRPC4 act	HEK293 MPD ctr-2	HEK293 MPD ctr 2-2	TRPC4/MOR mod	TRPC4/MOR inh 2	TRPC6 block conf	TRPC6 act confirm	others
CCCCN(C)C(=O)Cn1nc(Cc2ccncc2)c2ccccc2c1=O	i	i	i	i	i	x	x	x	x	x	x
O=C1NC(=Nc2cccc([N+](=O)[O-])c2)SC1(CO)CO	i	i	i	i	i	x	x	x	x	x	x
COc1ccc(-c2[nH]n(-c3ccc([N+](=O)[O-])cc3)c(=O)c2C=NCCN2CCNCC2)cc1	-6.5*	i	i	i	i	-227%*	i	-42%*	50%*	50%*	i
COc1ccc(/C=C/C(=O)N2CCN(C)CC2)cc1OC	i	i	i	i	i	x	x	x	x	x	x
O=C(NC(=S)N1CCN(c2ccccn2)CC1)c1ccco1	i	i	i	i	i	x	x	x	x	x	x
COCCCn1cnnc1SCc1nc2sc(C(C)=O)c(C)c2c(=O)[nH]1	i	i	i	i	i	x	x	x	x	x	x
Cc1cc(=O)n2c3ccccc3n(CC(O)CN3CCN(Cc4ccccc4)CC3)c2c1C#N (stereo not given)	-9.5*	i	i	i	i	-157%*	i	-36%*	65%*	i	i
Oc1ccccc1N=Nc1ccccc1O	i	i	i	i	i	x	x	x	x	x	x
COC(=O)c1c(C)cc(C)n2c1nc1ccccc12	-6.8*	i	i	i	i	x	x	x	x	64%*	i	TRPC4 spec 2=i;TRPC4 spec=-20%*;HEK293 MPD ctr 2-1=i;HEK293 MPD ctr-1=-334%*
Cc1ccccc1-n1c(SCC(=O)O)nc2sc3c(c2c1=O)CCCC3	i	i	i	i	i	x	x	x	x	x	x
CN1CCN(c2ccc([N+](=O)[O-])cc2NC(=O)c2ccccc2)CC1	-6.4*	i	i	i	i	-323%*	i	-50%*	36%*	i	i
Cc1cc(Nc2ccc3c(c2)OCCO3)c2cc(Cl)ccc2n1	-5.1*	i	i	i	i	-83%*	i	-16%*	44%*	i	i
Cc1cc(N2CCOCC2)c2c(N)cc(C)c(C)c2n1	-11*	i	i	i	i	-357%*	87%*	-54%*	54%*	58%*	i
O=C(Nc1nnc(SCc2ccc(F)cc2)s1)C1CC(=O)N(Cc2ccccc2)C1 (stereo not given)	i	i	i	i	i	x	x	x	x	x	x
COc1cc(-c2nc3ccccn3c2/N=C/c2cc(OC)c(O)cc2Cl)ccc1O	-5.8*	i	i	i	i	i	i	-10%*	34%*	i	i
CCOc1ccc(NC(=O)CC(Cc2cc(C)cc(C)c2)C(=O)O)cc1 (stereo not given)	-5.6*	i	i	i	i	i	i	i	i	i	i
COc1cccc(CN2CCC(C(=O)N3CCC(C)CC3)CC2)c1	i	i	i	i	i	x	x	x	x	x	x
Cc1ccc(-c2[nH]c3ccccc3c2SCCN)cc1	-6.7*	i	i	-7*	i	x	x	x	x	i	i	TRPC4 spec 2=36%*;TRPC4 spec=-12%*;HEK293 MPD ctr 2-1=i;HEK293 MPD ctr-1=-296%*
O=C(O)c1ccc(-c2ccc(/C=N/Nc3ccc([N+](=O)[O-])cc3)o2)cc1	i	19*	43*	i	121*	+	i	310%*	i	i	484%*
O=C(COC(=O)CCN=C1NS(=O)(=O)c2ccccc21)NNC(=O)c1ccccc1	i	i	i	i	i	x	x	x	x	x	x
C(=N\Nc1nc2ccccc2[nH]1)/c1cccc2nccnc12	i	i	i	i	i	x	x	x	x	x	x
CCN(CC)CC(=O)Nc1cc(N(C)C)nc2ccccc12	-7.5*	i	i	i	i	x	x	x	x	68%*	i	TRPC4 spec 2=70%*;TRPC4 spec=-25%*;HEK293 MPD ctr 2-1=3.0%*;HEK293 MPD ctr-1=-474%*
CN1CCCC(OC(=O)c2ccccc2F)C1 (stereo not given)	i	i	i	i	i	x	x	x	x	x	x
COc1cc(C2NC(=O)NC3=C2C(=O)OC3)cc(OC)c1OC (stereo not given)	i	i	i	i	i	x	x	x	x	x	x
CC(C)(C)n1nnnc1C(c1ccccc1)N1CCc2ccccc2C1 (stereo not given)	-7.6*	i	i	i	i	x	x	x	x	i	i	TRPC4 spec 2=i;TRPC4 spec=12%*;HEK293 MPD ctr 2-1=i;HEK293 MPD ctr-1=6.8%*
CCOC(=O)CN1N=C(/C=C/c2ccccc2)CCC1=O	i	i	i	i	i	x	x	x	x	x	x
Cc1cc(N2CCOCC2)c2c(N)c(Br)cc(C)c2n1	-5.1*	i	i	i	i	-301%*	i	-57%*	42%*	i	i
COCc1c(C#N)c(NCCc2ccc(F)cc2)nc(C)c1[N+](=O)[O-]	-8*	i	i	i	i	x	x	x	x	i	i	TRPC4 spec 2=i;TRPC4 spec=i;HEK293 MPD ctr 2-1=i;HEK293 MPD ctr-1=i
COc1cccc(N=Nc2c(N)[nH]n3c(=O)cc(-c4ccccc4)nc23)c1	-5.3*	i	i	i	i	i	i	-20%*	66%*	i	i
